Bioassay records as filed in PubChem.
An excerpt weighted towards active compounds, which were near 4.1% of everything screened.
MC4R antag cAMP – antagonists of human melanocortin 4 receptor (MC4R); inhibition, % at 6.5 µM; P32245; MC4R-expressing cells, MTII-stimulated cAMP, LANCE TR-FRET; hit rate 0.48% among 360,000;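 active means inhibition above its plate's cutoff, the mean of tested wells on that plate plus 3 SD, cut at about 29% in these data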
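Material: U2OS-MC4R stable cell line | Reagent: Melanotan II challenge after compound preincubation | Doses: One concentration, 6.5 µM nominal | Incubation: 30-min compound preincubation, 1-h Melanotan II challenge, 1-h detection, room temperature | Signal: TR-FRET cAMP assay | Replicates: One well per compound, no replicates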
MC4R barr agon – agonists of human melanocortin 4 receptor (MC4R) beta-arrestin; hit rate 0.98% among 360,000; U2OS MC4R beta-arrestin complementation, luminescence; percent of melanotan II response, DMSO zero; activation, % at 8.9 µM; P32245;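 active means activation above a per-plate cutoff, the mean activation of sample wells on that plate plus 3 SD, cut at about 8% in these data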
SMARCA2 act – SMARCA2 function activation, primary screen; MG213 cells, MMTV-luciferase reporter, dexamethasone, overnight; activation, % at 9.1 µM; hit rate 1% among 370,000; AID 652017; in the data active means activation above about 7.8%
ATG4B inh – blocks human ATG4B protease cleavage of LC3 substrate; Q9Y4P1; ATG4B cleavage of LC3-PLA2, NBD-HPC fluorescence, 1 h; inhibition, % at 8.33 µM; hit rate 0.51% among 340,000; AID 504462; in the data active means inhibition above about 40%
Target sequence (Q9Y4P1 whole entry, looked up): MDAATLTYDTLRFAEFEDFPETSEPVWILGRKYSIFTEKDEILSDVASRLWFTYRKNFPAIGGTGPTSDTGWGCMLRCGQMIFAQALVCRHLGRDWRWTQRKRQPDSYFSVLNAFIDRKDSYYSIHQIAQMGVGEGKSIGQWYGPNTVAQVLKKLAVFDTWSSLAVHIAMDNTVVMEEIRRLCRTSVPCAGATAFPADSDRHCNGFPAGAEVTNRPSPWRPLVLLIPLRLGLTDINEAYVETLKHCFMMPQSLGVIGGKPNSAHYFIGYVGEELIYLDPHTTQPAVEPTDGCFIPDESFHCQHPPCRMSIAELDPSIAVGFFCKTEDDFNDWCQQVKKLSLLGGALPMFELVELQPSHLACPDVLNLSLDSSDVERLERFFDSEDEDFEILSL
MPTP inh – blocks calcium-induced mitochondrial swelling. isolated mouse mitochondria, Ca2+ swelling absorbance, 30 min. inhibition, % at 10 µM. hit rate 1.4% among 360,000. AID 602449;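 active means inhibition of 50% or more, scaled per plate between neutral and stimulator controls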
MPTP counter – Rhodamine 123 counter-screen of mitochondrial pore hits; isolated mitochondria, membrane potential, Rhodamine 123 fluorescence; hit rate 78% among 5,000; shares compounds with MPTP inh; inhibition, % at 10 µM; in the data active means inhibition above about 22%
MPTP abs DR – dose response confirmation of mitochondrial permeability transition pore inhibitors. IC50, µM. isolated mitochondria swelling, absorbance. shares compounds with MPTP inh. hit rate 58% among 780; in the data active means IC50 below about 20 µM
MPTP counter DR – counter-screen for mitochondrial permeability transition pore inhibitors, dose response; hit rate 49% among 780; shares compounds with MPTP inh; IC50, µM; isolated mitochondria counterscreen, fluorescence read-out; in the data active means IC50 below about 80 µM
Hits are given with their value; n = inactive; x = no result given.

SMILES | MC4R antag cAMP | MC4R barr agon | SMARCA2 act | ATG4B inh | MPTP inh | MPTP counter | others
COc1ccc2[nH]c3c(NCCC4=CCCCC4)ncnc3c2c1 | n | n | n | n | 94.1 | 92.8
S=c1[nH]nc(-c2ccco2)n1-c1ccccc1Cl | n | n | n | n | n | x
CN(C)CCCN1c2ccccc2Sc2ccc(Cl)cc21 | n | n | n | n | 90.6 | n | MPTP abs DR=4.99;MPTP counter DR=n
O=C(NC1CCCCC1)c1sc(=S)n2c1[nH]c(=O)c1ccccc12 | n | n | n | n | 90 | 92
Cn1c(NC(=O)c2ccco2)c(-c2ccccc2)c(=O)c2ccccc21 | n | n | n | n | n | x
N=c1n(CCO)c2ccccc2n1Cc1ccc(Cl)cc1 | n | n | n | n | 89.2 | n | MPTP abs DR=13.1;MPTP counter DR=48.3
O=C(Nc1cccnc1)Nc1cc(Cl)cc(Cl)c1 | n | n | n | n | 89.4 | 98.2
Cc1cc(C)c(C#N)c(SCC(=O)c2cc(C)n(CCc3ccccc3)c2C)n1 | n | n | n | n | n | x
Nc1[nH]c(C(=O)c2ccccc2)c(-c2ccc(F)cc2)c1C(=O)c1c[nH]c2ccccc12 | x | x | n | x | x | x
Cc1ccc(NC(=O)Nc2nnc(Cc3ccc([N+](=O)[O-])cc3)s2)cc1C | n | n | n | n | 86.3 | 62.8
C=CCn1c(COc2ccc(C)cc2)nnc1SCc1ccc([N+](=O)[O-])cc1 | x | x | n | x | x | x
Fc1ccccc1CNC(=S)Nc1cccc(C(F)(F)F)c1 | n | n | n | n | 73.8 | 97.3
Cn1nc(-c2ccc(Cl)cc2)cc1NC(=O)Nc1ccccc1 | n | n | n | n | 70 | 69
N#CC1=C(N)N2C(=C(C#N)C1c1cccc(Br)c1)Nc1ccccc12 (stereo unspecified) | n | n | n | n | 85.5 | 55.1
COc1ccc(-c2noc(C3CCCN(C(=O)c4ccc(C)cc4)C3)n2)cc1 (stereo unspecified) | n | n | n | n | n | x
COc1ccccc1NC(=O)c1cc2cc(Br)ccc2cc1O | n | n | n | n | 80 | 28
COc1ccc(NCc2nc3ccccc3n2CCOc2ccc(C)cc2)cc1 | n | n | n | n | 69.6 | 37.2
N#C/C(=C\c1cc(Cl)cc(Cl)c1O)C(=O)NC1CCCCC1 | n | n | n | n | 61 | 68
CC(C)(C)c1ccc(S(=O)(=O)N2CCC(N3CCCCC3)CC2)cc1 | n | n | n | n | 71 | n | MPTP abs DR=n;MPTP counter DR=27
Cc1cc(C)cc(NC(=S)NCCSc2ccc(Cl)cc2)c1 | n | n | n | n | 87.1 | 97.6
CC1=CC2C3C(=O)N(c4ccccc4)C(=O)C3C1C(=O)C2(O)C(C)C (stereo unspecified) | x | x | n | x | x | x
CCc1cc(=S)n2c([nH]c3ccccc32)c1C#N | n | n | x | n | 100.6 | 68.5
Cc1ccc(CCNC(=O)C2CCCN2S(=O)(=O)c2ccc3c(c2)CCC(=O)N3)cc1 (stereo unspecified) | n | n | x | n | n | x
Cc1ccc(NS(=O)(=O)c2sc3ccc(Cl)cc3c2C)cc1 | n | n | n | n | 66 | 63
CC(C)CN1C(=O)[C@]2(CC(=O)N(C)C2c2ccccc2)c2cc(-n3cc(C4=CCCCC4)nn3)ccc21 (stereo partly specified) | x | x | n | x | x | x
SMILES | MC4R antag cAMP | MC4R barr agon | SMARCA2 act | ATG4B inh | MPTP inh | MPTP counter | others
O=C(Nc1ccccc1-c1nc2ccccc2[nH]1)c1ccc(S(=O)(=O)N2CCCCC2)cc1 | n | n | n | n | 50 | 28
Cc1cc(NC(=O)Nc2cccc(Cl)c2)no1 | n | n | n | x | n | x
Cc1cc(-c2n[nH]c(=S)n2N=Cc2ccc(-c3ccccc3)cc2)n[nH]1 | x | x | n | x | x | x
CCCNC(=O)c1ccc2nc(-c3ccccc3)c(-c3ccccc3)nc2c1 | n | n | n | n | n | x
S=C(NCC1CCCCC1)Nc1ccc(Oc2ccccc2)cc1 | n | n | n | n | 86 | 86
FC(F)(F)c1cccc(NC(=S)NCc2ccc(Cl)cc2)c1 | n | n | n | n | 78.4 | 88.4
CN(C)S(=O)(=O)c1cccc(NC(=S)NC2CCCCC2)c1 | n | n | n | n | n | x
CCOC(=O)C1=C(c2ccccc2)NC(SCC(=O)Nc2ccc(C)cc2)=C(C#N)C1c1ccco1 (stereo unspecified) | n | n | x | n | n | x
CN(C)c1ccc(N(C)C)c(C(O)(c2ccccc2)c2ccccc2)c1 | x | x | n | x | x | x
Cc1nc(OCc2ccccc2)c2ccccc2n1 | n | n | n | n | 72 | n | MPTP abs DR=12;MPTP counter DR=27
O=C(c1ccsc1)N1CCCC(Nc2ccc(F)c(F)c2)C1 (stereo unspecified) | n | n | n | n | n | x
Cc1[nH]nc2c1C(c1ccc(F)cc1)N(Cc1ccccc1)C2=O (stereo unspecified) | x | x | n | x | x | x
O=C(NCCc1ccccc1)OCc1cn(Cc2cccc(Cl)c2)nn1 | x | x | n | x | x | x
Cc1cc(C)c(C(=O)Nc2ccc(Br)c(C(F)(F)F)c2)c(C)c1 | n | n | n | n | 58 | 83
CCCOc1ccc(/C=C/C(=O)NCc2ccccc2)cc1 | n | n | n | n | n | x
S=C(Nc1cccc(Cl)c1)Nc1cccc2cnccc12 | n | n | x | n | 96.8 | 99.3
CCOc1ccc(C(=O)Nc2sc3c(c2C(=O)OC)CC(C)(C)NC3(C)C)cc1 | n | n | n | n | 85.4 | n | MPTP abs DR=20;MPTP counter DR=n
COc1ccc(COCC(O)CN(Cc2ccco2)Cc2ccccc2O)cc1 (stereo unspecified) | n | n | n | n | n | x
Cc1ccc(S(=O)(=O)NCCC(=O)Nc2ccc(Cl)c(Cl)c2)cc1 | n | n | n | n | 90 | 87
COC(=O)[C@H](CC(C)C)N(CCc1cn(Cc2ccc(C)cc2)nn1)S(=O)(=O)c1ccc(F)cc1Br | x | x | n | x | x | x
COc1ccc2nc(C)cc(SCC(=O)N/N=C/c3ccc(O)c(O)c3)c2c1 | n | n | n | n | n | x
Cc1ncc(CO)c(/C=N/NC(=S)Nc2ccc(Cl)c(Cl)c2)c1O | n | n | n | n | 87.3 | 69.6
N#C/C(=C\c1ccc[nH]1)C(=O)N1CCCCC1 | n | n | n | n | n | x
OCCN1CCN(CCCN2c3ccccc3Sc3ccc(Cl)cc32)CC1 | n | n | n | n | 53.0 | n
Cc1ccc2c(c1)-c1c(cnn1CC(=O)NCCc1ccccc1F)CO2 | x | x | n | x | x | x
CC(=O)c1c(C)[nH]c(C(=O)Nc2nc(-c3ccc(Cl)cc3)cs2)c1C | n | n | n | n | 94.1 | 58.0
O=C(CCc1nc2ccccc2c(=O)[nH]1)N1CCN(C/C=C/c2ccccc2)CC1 | n | n | n | n | 68 | 49
CCCN1CCCCC(NC(=O)COCc2ccccc2)C1=O (stereo unspecified) | x | x | n | x | x | x
CC1CCCN(CCOCCOc2ccc(Cl)cc2Br)C1 (stereo unspecified) | n | n | n | n | 59 | n | MPTP abs DR=n;MPTP counter DR=n
CN(C(=S)Nc1ccc(SC(F)F)cc1)C(c1ccccc1)c1ccccc1 | n | n | n | n | n | x
